Experimental data taken from ChEMBL document CHEMBL1125484, “Nonpeptide angiotensin II receptor antagonists: synthetic and computational chemistry of N-[[4-[2-(2H-tetrazol-5-yl)-1-cycloalken-1-yl]phenyl]methyl]imidazole derivatives and their in vitro activity” (J Med Chem, 1992).

Columns and labels:
[1] = molecular target: T1, Type-1 angiotensin II receptor B (Rattus norvegicus, UniProt P29089); assay: Concentration required to inhibit binding of radioligand [125I]AII to angiotensin II receptor, type 1 in rat adrenal glomerulosa tissue
T1 sequence (P29089 whole entry): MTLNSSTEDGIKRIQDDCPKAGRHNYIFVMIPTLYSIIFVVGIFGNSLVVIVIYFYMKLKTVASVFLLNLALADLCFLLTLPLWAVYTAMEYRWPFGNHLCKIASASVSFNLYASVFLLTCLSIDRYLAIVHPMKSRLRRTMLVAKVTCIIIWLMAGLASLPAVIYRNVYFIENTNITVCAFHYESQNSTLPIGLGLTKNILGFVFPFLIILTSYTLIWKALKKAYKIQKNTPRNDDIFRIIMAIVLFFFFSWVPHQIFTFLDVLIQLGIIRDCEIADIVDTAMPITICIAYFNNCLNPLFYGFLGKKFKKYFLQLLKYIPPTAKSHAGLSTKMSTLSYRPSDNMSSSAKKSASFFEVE
In short: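 Buffer was 50 mM Tris, 120 mM NaCl, 5 mM MgCl2, 1 mM DTT and 0.05% BSA, with 8–15 μg protein. Antagonists were tested at 10 nM–100 μM, and nonspecific binding was defined with 0.1 μM [Sar1,Ile8]AII. Bound ligand was filtered and gamma-counted in triplicate. IC50 was taken from the linear portion of the displacement curve.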

[2] = species: Oryctolagus cuniculus; assay: pA2 value was determined by the compound's ability to antagonize the AII-induced contraction of rabbit aorta rings.; assay type: functional; details: read-out: pA2 (converted)
In short: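 Thoracic aorta rings (3 mm) from New Zealand white rabbits were held in 37 °C physiological salt solution aerated with 95% O2/5% CO2, and isometric tension was recorded. A cumulative AII curve (10^-10 to 10^-7 M) was run, the tissue washed, and the compound added in DMSO for 30 min before the AII curve was repeated. Responses were expressed as % of control maximum, with EC50s from four-parameter logistic fits.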

[3] = Partition coefficient (logP); assay type: physicochemical; details: octanol/water

SMILES | IC50 [1] | Kb [2] | logP [3]
CCCCc1nc(Cl)c(C(=O)O)n1Cc1ccc(C2=C(c3nn[nH]n3)CCCC2)cc1 | 400 nM | 4.07 nM | 4.81
CCCCc1nc(Cl)c(CO)n1Cc1ccc(C2=C(c3nnn[nH]3)CCC2)cc1 | 3500 nM | 355 nM | 3.78
CCCCc1nc(Cl)c(C(=O)O)n1Cc1ccc(C2=C(c3nn[nH]n3)CCCCC2)cc1 | 390 nM | 12 nM | 5.37
CCCCc1nc(Cl)c(C(=O)O)n1Cc1ccc(C2=C(c3nnn[nH]3)CCC2)cc1 | 310 nM | 14.5 nM | 4.25
CCCCc1nc(Cl)c(C(=O)O)n1Cc1ccc(-c2ccccc2-c2nn[nH]n2)cc1 [CARBOXYLIC ACID METABOLITE] | – | 0.234 nM | 4.92
CCCCc1nc(Cl)c(CO)n1Cc1ccc(-c2ccccc2-c2nnn[nH]2)cc1 [LOSARTAN] | – | 3.8 nM | 4.45
CCCCc1nc(Cl)c(CO)n1Cc1ccc(C2=C(c3nnn[nH]3)CCCC2)cc1 | – | 129 nM | 4.34
CCCCc1nc(Cl)c(CO)n1Cc1ccc(C2=C(c3nn[nH]n3)CCCCC2)cc1 | 2800 nM | 468 nM | 4.9
